Experimental data as given in ChEMBL document CHEMBL1149705, “Synthesis and antimicrobial evaluation of new chalcones containing piperazine or 2,5-dichlorothiophene moiety” (2007).
Values after ≈ are worked out from the molar mass of the structure shown.

Tests used:
Format in all cases: functional
[1] = system: Pichia kudriavzevii; test: Antifungal activity against Candida krusei GO3 at 250 ug/ml after 48 hrs by agar well diffusion technique; details: read-out: IZ
[2] = system: Proteus vulgaris; test: Antibacterial activity against Proteus vulgaris at 250 ug/ml after 48 hrs by agar well diffusion technique; details: read-out: IZ
How it was run: (§1)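 Cup-plate agar well diffusion on nutrient agar, set for 1–1.5 h. Cups of 10 mm were bored with a sterile cork borer, and test solution was added by sterile syringe. Plates were incubated at 37 °C for 48 h. The read-out was inhibition zone diameter in mm, graded 0–6 mild, 7–13 moderate and 14–26 efficacy. Ciprofloxacin was the standard; 10% DMSO served as solvent control.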

[3] = system: Staphylococcus aureus; test: Antibacterial activity against Staphylococcus aureus 209p at 250 ug/ml after 48 hrs by agar well diffusion technique; details: read-out: IZ; how it was run: as §1
[4] = system: Escherichia coli; test: Antibacterial activity against Escherichia coli ESS 2231 at 250 ug/ml after 48 hrs by agar well diffusion technique; details: read-out: IZ; how it was run: as §1
[5] = system: Klebsiella pneumoniae; test: Antibacterial activity against Klebsiella pneumoniae at 250 ug/ml after 48 hrs by agar well diffusion technique; details: read-out: IZ; how it was run: as §1
[6] = system: Aspergillus fumigatus; test: Antifungal activity against Aspergillus fumigatus at 250 ug/ml after 48 hrs by agar well diffusion technique; details: read-out: IZ; how it was run: as §1
[7] = system: Candida albicans; test: Antifungal activity against Candida albicans at 250 ug/ml after 48 hrs by agar well diffusion technique; details: read-out: IZ
[8] = system: Nakaseomyces glabratus; test: Antifungal activity against Candida glabrata HO3 at 250 ug/ml after 48 hrs by agar well diffusion technique; details: read-out: IZ
[9] = system: Candida albicans; test: Antifungal activity against Candida albicans after 48 hrs by agar well diffusion technique
[10] = system: Pichia kudriavzevii; test: Antifungal activity against Candida krusei GO3 after 48 hrs by agar well diffusion technique
[11] = system: Nakaseomyces glabratus; test: Antifungal activity against Candida glabrata HO3 after 48 hrs by agar well diffusion technique

| Structure (SMILES) | zone of inhibition at 250 µg/mL [1] | zone of inhibition at 250 µg/mL [2] | zone of inhibition at 250 µg/mL [3] | zone of inhibition at 250 µg/mL [4] | zone of inhibition at 250 µg/mL [5] | zone of inhibition at 250 µg/mL [6] | zone of inhibition at 250 µg/mL [7] | zone of inhibition at 250 µg/mL [8] | MIC50 [9] | MIC50 [10] | MIC50 [11] |
| --- | --- | --- | --- | --- | --- | --- | --- | --- | --- | --- | --- |
| O=C(/C=C/C=C/c1ccccc1)c1ccc(N2CCNCC2)cc1 | 14 mm | 8 mm | 10 mm | 16 mm | 5 mm | 14 mm | 9 mm | 6 mm | 90 µg/mL (≈ 283 µM) | 60 µg/mL (≈ 188 µM) | 75 µg/mL (≈ 236 µM) |
| O=C(/C=C/c1ccccc1)c1ccc(N2CCNCC2)cc1 | 24 mm | 20 mm | 22 mm | 24 mm | 18 mm | 22 mm | 24 mm | 24 mm | 4.56 µg/mL (≈ 15.6 µM) | 5.38 µg/mL (≈ 18.4 µM) | 7.57 µg/mL (≈ 25.9 µM) |
| O=C(/C=C/c1ccccc1)c1cc(Cl)sc1Cl | 26 mm | 22 mm | 18 mm | 20 mm | 18 mm | 24 mm | 26 mm | 26 mm | 2.22 µg/mL (≈ 7.84 µM) | 3.17 µg/mL (≈ 11.2 µM) | 4.65 µg/mL (≈ 16.4 µM) |
| Cc1cccc(/C=C/C(=O)c2ccc(N3CCNCC3)cc2)c1 | 24 mm | 20 mm | 24 mm | 22 mm | 16 mm | 20 mm | 16 mm | 22 mm | 6.89 µg/mL (≈ 22.5 µM) | 5.69 µg/mL (≈ 18.6 µM) | 9.94 µg/mL (≈ 32.4 µM) |
| Cc1ccc(/C=C/C(=O)c2ccc(N3CCNCC3)cc2)cc1 | 22 mm | 14 mm | 16 mm | 14 mm | 14 mm | 18 mm | 22 mm | 24 mm | 8.75 µg/mL (≈ 28.6 µM) | 7.02 µg/mL (≈ 22.9 µM) | 7.66 µg/mL (≈ 25 µM) |
| COc1ccc(/C=C/C(=O)c2cc(Cl)sc2Cl)cc1 | 18 mm | 14 mm | 14 mm | 18 mm | 16 mm | 22 mm | 20 mm | 18 mm | 5 µg/mL (≈ 16 µM) | 18.2 µg/mL (≈ 58 µM) | 16.4 µg/mL (≈ 52.3 µM) |
| O=C(/C=C/c1ccc(Cl)cc1)c1cc(Cl)sc1Cl | 22 mm | 14 mm | 14 mm | 16 mm | 8 mm | 18 mm | 24 mm | 14 mm | 4.65 µg/mL (≈ 14.6 µM) | 70 µg/mL (≈ 220 µM) | 40 µg/mL (≈ 126 µM) |
| COc1ccc(/C=C/C(=O)c2ccc(N3CCNCC3)cc2)cc1 | 14 mm | 14 mm | 24 mm | 22 mm | 16 mm | 18 mm | 22 mm | 18 mm | 9.12 µg/mL (≈ 28.3 µM) | 50 µg/mL (≈ 155 µM) | 16.2 µg/mL (≈ 50.4 µM) |
| COc1cc(/C=C/C(=O)c2ccc(N3CCNCC3)cc2)cc(OC)c1OC | 12 mm | 6 mm | 6 mm | 8 mm | 9 mm | 12 mm | 9 mm | 9 mm | 65 µg/mL (≈ 170 µM) | 75 µg/mL (≈ 196 µM) | 60 µg/mL (≈ 157 µM) |
| O=C(/C=C/c1ccc(Cl)cc1)c1ccc(N2CCNCC2)cc1 | 20 mm | 16 mm | 18 mm | 22 mm | 14 mm | 12 mm | 18 mm | 14 mm | 55 µg/mL (≈ 168 µM) | 60 µg/mL (≈ 184 µM) | 60 µg/mL (≈ 184 µM) |
| O=C(/C=C/c1cccc([N+](=O)[O-])c1)c1ccc(N2CCNCC2)cc1 | 18 mm | 18 mm | 24 mm | 26 mm | 14 mm | 20 mm | 16 mm | 18 mm | 6.75 µg/mL (≈ 20 µM) | 18.6 µg/mL (≈ 55 µM) | 16.8 µg/mL (≈ 49.8 µM) |
| Cc1ccc(/C=C/C(=O)c2cc(Cl)sc2Cl)cc1 | 10 mm | 9 mm | 12 mm | 16 mm | 8 mm | 6 mm | 16 mm | 12 mm | 70 µg/mL (≈ 236 µM) | 70 µg/mL (≈ 236 µM) | 80 µg/mL (≈ 269 µM) |
| COc1cc(/C=C/C(=O)c2cc(Cl)sc2Cl)cc(OC)c1OC | 22 mm | 12 mm | 12 mm | 14 mm | 6 mm | 14 mm | 6 mm | 20 mm | 78 µg/mL (≈ 209 µM) | 40.1 µg/mL (≈ 108 µM) | 45.1 µg/mL (≈ 121 µM) |
| O=C(/C=C/c1cccc([N+](=O)[O-])c1)c1cc(Cl)sc1Cl | 12 mm | 18 mm | 24 mm | 22 mm | 20 mm | 16 mm | 18 mm | 14 mm | 5.97 µg/mL (≈ 18.2 µM) | 50 µg/mL (≈ 152 µM) | 50 µg/mL (≈ 152 µM) |
| O=C(/C=C/C=C/c1ccccc1)c1cc(Cl)sc1Cl | 16 mm | 11 mm | 9 mm | 16 mm | 7 mm | 20 mm | 8 mm | 16 mm | 75 µg/mL (≈ 243 µM) | 55.6 µg/mL (≈ 180 µM) | 60 µg/mL (≈ 194 µM) |
| O=C(O)c1cn(C2CC2)c2cc(N3CCNCC3)c(F)cc2c1=O [CIPROFLOXACIN] | – | 24 mm | 22 mm | – | 24 mm | 24 mm | – | – | – | – | – |
| OC(Cn1cncn1)(Cn1cncn1)c1ccc(F)cc1F [FLUCONAZOLE] | 29 mm | – | – | – | – | – | 29 mm | 29 mm | 50 µg/mL (≈ 163 µM) | 50 µg/mL (≈ 163 µM) | 50 µg/mL (≈ 163 µM) |
